Laboratory results reported in paper PMC6468299 (Nucleic Acids Research, 2019).
Marks after values point to notes of the source that are not given here.

What was measured:
[1] = molecular target: T1, human mitochondrial DNA polymerase γ (Pol-γ exo-mutant) (Homo sapiens, UniProt P54098, D198A/E200A); assay: Pol-γ primer extension; type: biochemical
T1 sequence (P54098 26-1239 D198A/E200A limits assumed): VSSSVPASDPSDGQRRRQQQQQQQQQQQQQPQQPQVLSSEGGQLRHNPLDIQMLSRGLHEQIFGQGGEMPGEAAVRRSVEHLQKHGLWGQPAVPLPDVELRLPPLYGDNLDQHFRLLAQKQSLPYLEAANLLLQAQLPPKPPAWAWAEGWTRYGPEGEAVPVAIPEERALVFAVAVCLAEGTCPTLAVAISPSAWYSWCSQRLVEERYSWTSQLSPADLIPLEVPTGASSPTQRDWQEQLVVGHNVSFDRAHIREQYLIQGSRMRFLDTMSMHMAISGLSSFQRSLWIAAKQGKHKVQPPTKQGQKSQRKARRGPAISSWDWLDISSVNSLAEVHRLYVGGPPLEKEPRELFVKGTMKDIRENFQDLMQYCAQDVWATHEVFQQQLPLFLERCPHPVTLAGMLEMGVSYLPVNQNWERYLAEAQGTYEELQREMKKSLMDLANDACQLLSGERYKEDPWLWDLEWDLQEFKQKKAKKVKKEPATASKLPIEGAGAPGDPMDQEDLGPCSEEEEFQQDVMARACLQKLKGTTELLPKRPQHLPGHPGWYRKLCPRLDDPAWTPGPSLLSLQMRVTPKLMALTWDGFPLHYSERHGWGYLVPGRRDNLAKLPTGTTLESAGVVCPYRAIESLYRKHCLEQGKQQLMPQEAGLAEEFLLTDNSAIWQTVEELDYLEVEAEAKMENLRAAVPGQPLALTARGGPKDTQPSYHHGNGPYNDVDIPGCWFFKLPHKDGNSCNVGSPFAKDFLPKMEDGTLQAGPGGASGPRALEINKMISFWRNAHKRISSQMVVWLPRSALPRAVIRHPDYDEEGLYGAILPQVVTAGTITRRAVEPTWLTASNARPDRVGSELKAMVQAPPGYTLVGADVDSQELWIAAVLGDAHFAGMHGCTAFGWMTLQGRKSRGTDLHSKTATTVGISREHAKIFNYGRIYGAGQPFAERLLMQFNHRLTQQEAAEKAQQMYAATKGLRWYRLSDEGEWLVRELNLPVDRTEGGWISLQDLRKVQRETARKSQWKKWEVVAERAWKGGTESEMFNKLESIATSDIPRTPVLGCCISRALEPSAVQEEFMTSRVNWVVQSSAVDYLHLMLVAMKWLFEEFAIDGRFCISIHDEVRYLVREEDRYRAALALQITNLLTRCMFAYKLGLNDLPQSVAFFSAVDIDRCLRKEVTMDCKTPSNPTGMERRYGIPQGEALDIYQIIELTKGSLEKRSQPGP
In short: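 Exonuclease-deficient human Pol-γ (40 units) was used with 100 nM DNA template and 100 nM Atto-425-labelled 14-mer DNA primer. Substrate was 1 mM dNTP or 2′-F-NTP, or mixtures 100:1 to 1:100 (1:1 both 1 mM). Products were separated by fluorescence IEX-HPLC (ex 436/em 485 nm) at pH 11. Products under 1.0% peak area were called not detected.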

[2] = molecular target: Human mitochondrial RNA polymerase (POLRMT) (Homo sapiens, UniProt O00411); assay: POLRMT primer extension; type: biochemical
In short: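 Reactions contained 200 nM DNA template, 25 nM Atto-425-labelled 12-mer RNA primer and 300 nM human POLRMT. Substrate was 1 mM NTP or 2′-F-NTP, or mixtures from 100:1 to 1:100 (1:1 both 1 mM). Products were resolved by fluorescence anion-exchange HPLC (ex 436/em 485 nm, pH 11 NaBr gradient). Products under 1.0% peak area were called not detected.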

Chain of Human mitochondrial RNA polymerase (POLRMT) (O00411 42-1230): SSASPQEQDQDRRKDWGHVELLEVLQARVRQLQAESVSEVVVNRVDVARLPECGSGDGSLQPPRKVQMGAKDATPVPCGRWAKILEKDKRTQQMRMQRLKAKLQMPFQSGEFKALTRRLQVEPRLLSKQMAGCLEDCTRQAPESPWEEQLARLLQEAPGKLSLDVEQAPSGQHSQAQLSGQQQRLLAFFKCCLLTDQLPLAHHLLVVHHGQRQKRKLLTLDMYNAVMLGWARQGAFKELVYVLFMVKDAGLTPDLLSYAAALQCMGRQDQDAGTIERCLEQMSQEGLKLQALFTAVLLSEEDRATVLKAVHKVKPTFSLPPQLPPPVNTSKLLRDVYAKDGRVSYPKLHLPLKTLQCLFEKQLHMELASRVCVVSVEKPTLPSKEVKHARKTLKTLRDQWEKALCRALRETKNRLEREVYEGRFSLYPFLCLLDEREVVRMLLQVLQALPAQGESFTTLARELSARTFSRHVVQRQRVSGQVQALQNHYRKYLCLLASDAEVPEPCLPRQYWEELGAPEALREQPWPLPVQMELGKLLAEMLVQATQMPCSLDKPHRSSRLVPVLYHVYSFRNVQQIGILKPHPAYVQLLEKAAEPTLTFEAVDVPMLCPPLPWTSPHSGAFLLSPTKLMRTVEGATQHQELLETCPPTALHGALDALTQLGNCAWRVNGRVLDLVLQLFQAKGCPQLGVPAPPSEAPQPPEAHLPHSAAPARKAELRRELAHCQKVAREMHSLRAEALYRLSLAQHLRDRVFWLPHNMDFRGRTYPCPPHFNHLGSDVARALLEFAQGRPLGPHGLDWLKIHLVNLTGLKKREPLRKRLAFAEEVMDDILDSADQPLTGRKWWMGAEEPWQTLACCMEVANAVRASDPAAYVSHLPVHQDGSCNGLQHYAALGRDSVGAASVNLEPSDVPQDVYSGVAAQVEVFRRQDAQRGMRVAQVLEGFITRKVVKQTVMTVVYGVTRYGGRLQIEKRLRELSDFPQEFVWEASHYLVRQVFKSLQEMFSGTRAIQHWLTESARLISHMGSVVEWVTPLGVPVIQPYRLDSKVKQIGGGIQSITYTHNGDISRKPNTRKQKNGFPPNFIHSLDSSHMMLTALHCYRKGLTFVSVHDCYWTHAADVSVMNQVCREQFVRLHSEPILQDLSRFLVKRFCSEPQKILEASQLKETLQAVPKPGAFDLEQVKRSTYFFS

Row | SMILES | % 2′-F product ([1]; F only) | % Native product ([1]; Native only (no 2′-F-NTP)) | % 2′-F product ([1]; Native:F ratio 1:1) | % Native product ([1]; Native:F ratio 1:1) | % 2′-F product ([1]; Native:F ratio 1:10) | % Native product ([1]; Native:F ratio 1:10) | % 2′-F product ([1]; Native:F ratio 1:100) | % Native product ([1]; Native:F ratio 1:100) | % 2′-F product ([2]; F only) | % Native product ([2]; Native only (no 2′-F-NTP)) | % 2′-F product ([2]; Native:F ratio 1:1) | % Native product ([2]; Native:F ratio 1:1) | % 2′-F product ([2]; Native:F ratio 1:10) | % Native product ([2]; Native:F ratio 1:10) | % 2′-F product ([2]; Native:F ratio 1:100) | % Native product ([2]; Native:F ratio 1:100)
1 | Nc1ncnc2c1ncn2[C@@H]1O[C@H](COP(=O)(O)OP(=O)(O)OP(=O)(O)O)[C@@H](O)[C@H]1F [2′-F-ATP] | 94.2^a % | 95.9^a % | ND (not detected (integration peak area <1.0%)) | 96.3^a % | ND (not detected (integration peak area <1.0%)) | 97.1^a % | 17.6^b % | 79.8^b % | 42.6^a % | 69.2^a % | ND (not detected (integration peak area <1.0%)) | 67.8^a % | ND (not detected (integration peak area <1.0%)) | 63.5^a % | ND (not detected (integration peak area <1.0%)) | 51.4^a %
2 | Nc1ccn([C@@H]2O[C@H](COP(=O)(O)OP(=O)(O)OP(=O)(O)O)[C@@H](O)[C@H]2F)c(=O)n1 [2′-F-CTP] | 94.0^a % | 97.3^a % | ND (not detected (integration peak area <1.0%)) | 96.2^a % | 4.4^b % | 90.6^b % | 30.9^b % | 64.5^b % | 58.7^a % | 48.8^a % | ND (not detected (integration peak area <1.0%)) | 39.3^a % | ND (not detected (integration peak area <1.0%)) | 43.7^a % | 9.1^b % | 37.0^b %
3 | Nc1nc2c(ncn2[C@@H]2O[C@H](COP(=O)(O)OP(=O)(O)OP(=O)(O)O)[C@@H](O)[C@H]2F)c(=O)[nH]1 [2′-F-GTP] | 73.9^a % | 89.2^a % | ND (not detected (integration peak area <1.0%)) | 85.0^a % | ND (not detected (integration peak area <1.0%)) | 88.9^a % | 23.7^b % | 56.0^b % | 78.9^a % | 95.0^a % | ND (not detected (integration peak area <1.0%)) | 96.4^a % | ND (not detected (integration peak area <1.0%)) | 83.4^a % | 8.9^b % | 69.2^b %
4 | O=c1ccn([C@@H]2O[C@H](COP(=O)(O)OP(=O)(O)OP(=O)(O)O)[C@@H](O)[C@H]2F)c(=O)[nH]1 [2′-F-UTP] | 87.3^a % | 83.3^a % | ND (not detected (integration peak area <1.0%)) | 83.8^a % | 2.9^b % | 90.0^b % | 7.6^b % | 80.1^b % | 31.8^a % | 40.8^a % | ND (not detected (integration peak area <1.0%)) | 32^a % | ND (not detected (integration peak area <1.0%)) | 45.3^a % | ND (not detected (integration peak area <1.0%)) | 35.6^a %
5 | O=c1[nH]c(=O)n([C@@H]2O[C@H](COP(=O)(O)OP(=O)(O)OP(=O)(O)O)[C@@H](O)[C@@H]2F)cc1I [FIAU-TP, fialuridine triphosphate, reference compound] | 94.4^a % | 98.3^a % | 4.5^b % | 91.7^b % | 44.0^b % |  | 82.7^b % |  | 21.0^a % | 34.6^a % | ND (not detected (integration peak area <1.0%)) | 25.1^a % | ND (not detected (integration peak area <1.0%)) | 25.4^a % | 1.1^b % | 24.10^b %
